Results as given in the EternaBench riboswitch data.

Tested on: MS2 coat protein
Assay: apparent Kd, MS2 coat protein; higher = weaker binding; RNA-MaP array; FMN 200 µM where present
Summary of the method: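 Stalled E. coli RNA polymerase transcribed each design on Illumina sequencing-chip clusters. The clusters were titrated with SNAP-549-labelled MS2 coat protein, starting at 0.7 or 1.5 nM and doubling up to 3 µM, first without ligand and then with constant ligand, in 100 mM Tris-HCl pH 7.5, 80 mM KCl, 4 mM MgCl2, BSA, DTT, yeast tRNA and Tween-20. Green signal was normalised to red-channel RNA signal and to the control-cluster median Fmax. The apparent Kd is the median of filtered binding-curve fits made for each cluster.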

[1] = designed as: OFF switch for flavin mononucleotide, no ligand
[2] = ligand present: flavin mononucleotide, designed as: OFF switch for flavin mononucleotide
[3] = designed as: ON switch for flavin mononucleotide, no ligand
[4] = ligand present: flavin mononucleotide, designed as: ON switch for flavin mononucleotide

Row | Sequence | apparent Kd [1] [nM] | apparent Kd [2] [nM] | apparent Kd [3] [nM] | apparent Kd [4] [nM]
1 | AAGAAACACGUGGAGUUAUUCGGGUAGGAUAUCUACGACCUGAUCGACAUGAGGAUCACCCAUGUAGAGAAGGGCCCAUCUCCU | 6.65 | 8.87 |  | 
2 | GGGUACAUCGGAGGAUAUCAUGUAAAUACAUGAGGAUCACCCAUGUCGAUGGAGACAUCGCAGAUUGAGAAGGCCGAUGUACCG |  |  | 28 | 5.26
3 | AAAUAAAACGAUCGGCGAUCCAAACAUGAGGAUCACCCAUGUAGAAGGCACUCUACAUAGUAGAGUGAGGAUAUACGAGAUCGA | 22.1 | 584 |  | 
4 | CGGCCGCUACGCCGGCUCGACGCACAGGAUAUGCAGUUACAUGAGGAUCACCCAUGUGGCCAUGUGCAGAAGGGUGAUUCGCGA |  |  | 135 | 43.6
5 | AGUUUACAUGAGGAUCACCCAUGUGAGGAUAUGGUUUCGCUGGCCGUAGCCAGUGGAACCAGAAGGCGCAUGAU | 76 | 349 |  | 
6 | ACAAAGGUAGGAUAUCGGACUAUGGACAUGAGGAUCACCCAUGUGCGUCCAAUGCCCAACCGAGAAGGACCAACAG | 47.1 | 89 |  | 
7 | ACAUGAGGAUCACCCAUGUUAUCAGGGACUUCAAUUAUUUCUAGAAGGCUGUUUACUUGUUAGUCAGAGGAUAUAGAAUUAAAU | 14.5 | 15.9 |  | 
8 | GAGCGGGAAACAUGAGGAUCACCCAUGUAGUAAAUCCUCACGUAGGAUAUGCACACGAGAAGUGUGCAGAAGGGCGACCCGGUC | 79.6 | 183 |  | 
9 | UGCGGAAUCACAGGAUAUGCGGGAAGAACGAUACCGUACAUGAGGAUCACCCAUGUGGCGGCAAAGCAGAAGGGUGGUUCUCGC |  |  | 8.42 | 5.79
10 | AGAAACUACGAGAAGGACAUAUAAUUCUUCAGAUACAUGAGGAUCACCCAUGUAGGAUAUCGUAGUUUCAGGAUCGUGAGAUCA | 5.95 | 10.3 |  | 
11 | AAUAACAGAGGAUAUACUAUUUUAUGUGUUUGUUAUUUUGAACAUGAGGAUCACCCAUGUAGAAGGCUGAUUGA | 47 | 44 |  | 
12 | AUCAGCUCGUCAGGAUAUACGUCACUGCGUCAGCAGUGUGGUAAGAUCACAUGAGGAUCACCCAUGUAGAAGGAACGAGCUGAU | 8.41 | 14.7 |  | 
13 | ACAUGAGGAUCUCCCAUGUAAAAUUAGGAUAUAUGACUGCACAUGAGGAUCACCCAUGUUCUACCGUAGAAGGGAUAAAUAAUU |  |  | 516 | 427
14 | AAAAGGCUAGGAUAUACAUGAGGAUCACCCAUGUGUACUGGACAUGCGGUAUGCGGAUGUAGAAGGAGUAUAAA | 23.4 | 62.4 |  | 
15 | GUAGCAAUCGGAGGAUAUUCAUUAAACAUGAGGAUCACCCAUGUUAAUUUGGGAGAAGGCCGAUUGCUACAAGAGCGAAAGCUC |  |  | 7.23 | 4.66
16 | UGCGGAUAUCGAGGAUAUGCGACGGGUUCUCACAUGAGGAUCACCCAUGUCCGCGGGCCUCAAAAGCAGAAGGCGAGUUCGGUU |  |  | 376 | 10.6
17 | GUCGGAAACGACAAGUAGCAAUCGGAGGAUAUUCAUUAAAACAUGAGGAUCACCCAUGUAAAAUGGGAGAAGGCCGAUUGCUAC |  |  | 13.6 | 6.03
18 | GGAUAGGACAGAGGAUAUACGUGCUAGAGAUACUAGCAAAAUUUCCUCACAUGAGGAUCACCCAUGUAGAAGGCUGUCCUAUGG | 16.6 | 402 |  | 
19 | AACUCGUCAGGAUAUGCGCGCAGUUACUGCGCUUCGCAAUUGCAGAAGGGACAUGAGGAUCACCCAUGUAGGUC | 42 | 45.4 |  | 
20 | GACUUGCGCACAGGAUAUCCACGGAGCGGACGUGGAGAAGGGUGACAUGAGGAUCACCCAUGUACGUAAGUCUGGAUCACAUCC |  |  | 41.8 | 19.5
21 | CGUCGAUACCAGAAGGACAUGAGGAUCACCCAUGUAGGAUAUGGGUGACCGGGAUAGUGGACACAGCGCCCGGGCACAUGCGAC |  |  | 13.6 | 8.19

Row | Sequence | apparent Kd [1] [nM] | apparent Kd [2] [nM] | apparent Kd [3] [nM] | apparent Kd [4] [nM]
22 | UAUUUAUAAUAUUUUAACAUGAGGAUCACCCAUGUCGCUAGACAGGAUAUAUUUUAUUUGUUUAAGUAGAAGGGUCGUAGAUUU |  |  | 166 | 138
23 | GUAGGCGACCAGAAGGGUGACAUGAGGAUCACCCAUGUAGGUGUGUUCCCGCUUAGGAGCCACCCACAGGAUAUGGUUGGUUAG |  |  | 27.6 | 23.9
24 | GACACUAUGUUUGUCAGAUAGAGAGAGGAUAUGGCUCAUGUGACAUGAGGAUCACCCAUGUAUAAUCAGAAGGCUCGAGUACGA |  |  | 45.9 | 16.3
25 | UGUCGGAGCAGAGGAUAUUACAUGAGGAUCACCCAUGUAUGACCCAAUAGCUGGAAACAGCAAUGUAAGAAGGCUGCUCCGACA | 14.6 | 295 |  | 
26 | GUAUUUUGAGGAUAUACUAUUAACCACAUGAGGAUCACCCAUGUUCUAUCAUGAAUUUAUGUAGAAGGCAGAAUGC | 71.8 | 128 |  | 
27 | AAAAAAAGAGGAUAUACAUGAGAAAAAAAAAUGUAAAAAAAACAUGAGGAUCACCCAUGUAGAAGGCUUAAAAA | 34.6 | 45.4 |  | 
28 | UCCUGGCGAGGAUAUACAAUGUUUUUCGCGUGUAGUUGGAAACAUGAGGAUCACCCAUGUAGAAGGUGCUACUG | 32.6 | 25.6 |  | 
29 | CAGGUAGACUGAGGAUAUACACUAAACAGCUAGUCUAUCUAGCUGAUCACAUGAGGAUCACCCAUGUAGAAGGCAGUCUGCCUG | 19.6 | 56.5 |  | 
30 | CUAUCAAGCAAGGAUAUGCAAAUAAUUAUUUAUGCAGAAGGUGCAACAUGAGGAUCACCCAUGUUUCUGGGUUU | 57.4 | 89.6 |  | 
31 | GGACCGCGCAGAAUUGGCGGCCGGCAGGAUAUGACAUGAGGAUCACCCAUGUGAACUCCAUUGGGUCAGAAGGGCCACGACACA | 21.1 | 66.8 |  | 
32 | UUACAUACAAAGGUACAUGAGGAUCACCCAUGUUUGUUGGGAAGAAGGGUAACAGUACUACACAUAUAGGAUAUUUCACAAAUA |  |  | 52.4 | 40
33 | GUUAGUUAAGGAUAUACAGGGAGCUGCGGCGUCUCGCCGCAACAUGAGGAUCACCCAUGUAGAAGGUGGCCAUU | 548 | 586 |  | 
34 | UUAUUAUAUGUAGGAUAUGCGUAUUAUUAUUAUGCAGAAGGACAUGAGGAUCACCCAUGUAUAUUAUUAUUAUAUAUUAUAUAU | 29 | 66.9 |  | 
35 | CCCUCAACAUGAGGAUCACCCAUGUAGGAUAUCGCUAUUGUAAUCAUGAAACAUGAUUACAAUAGCGAGAAGGACAUAUGUUUU | 25.9 | 127 |  | 
36 | CGAUAUAUGAAGGGCGAAAGCCCACAUGAGGAUCACCCAUGUAGAAGGCGGGCCGCAACGCGGCCCGAGGAUAUAUAAUAUACA |  | 9.15 |  | 
37 | AAUUAUUGAUGAGGAUAUUGUGGUGAAACACGACAAGAAGGCAUUAUUCACAUGAGGAUCACCCAUGUGAGCCUGAUGCAUAUA | 14.5 | 13.9 |  | 
38 | UUCGUGGCAUCUCGCGCAUGUCCACAUGAGGAUCACCCAUGUCAGGAUAUACGGAAUGUCGUUCCGUAGAAGGGACAAGGGCUG | 139 | 112 |  | 
39 | UACGUACAGAAGUACUCCGGGUCCAGAAGGGACAUGAGGAUCACCCAUGUACCGUUGAUUGCUUGUCAGGAUAUGGACCCGGCC | 7.29 | 28.5 |  | 
40 | CCGGAAACGGGUAGCCUGACAUGAGGAUCACCCAUGUGAACCGAGGAUAUGGAUCCUAAUUGGAUCCAGAAGGUGGAAGGCUAC |  |  | 381 | 167
41 | ACAUGAGGAUCACCCAUGUAGAAUGAAGAAGGUAGAUAAUUGUGUUUCACCCAUGUACAUAAAUCUAAGGAUAUUCUAAUAAUU |  |  | 12.3 | 7.35
